Calls of active or inactive are those of the source. No cut-off for these calls is given here.
Tests used:
Mus musculus [1] = assay: Toxicity in SAMP6 mouse assessed as pathological changes in heart at 30 mg/kg/day, po after 3 months by histomorphology; type: organism-based; parameters: route oral; conditions: in vivo
Outline: (§1)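 SAMP6 mice, n = 5 per group, dosed orally at 30 mg/kg/day in 0.5% methylcellulose for 3 months. Heart, liver, spleen, lung and kidney harvested, weighed and examined histologically. Organ/body weight indexes, body weight, and 24 h water and food intake (g/g body weight) compared with vehicle controls.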

Rattus norvegicus [2] = assay: Induction of bone formation in ovariectomized rat assessed as decrease in trabecular resorption surface percentage at 15 mg/kg/day, po after 3 months; type: functional, organism-based; conditions: Trabecula
Outline: (§2)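 Female rats (205–235 g) randomized by body weight, n = 7 per group: sham, ovariectomized with vehicle, ovariectomized with raloxifene 5 mg/kg/day, and ovariectomized with compound at 7.5, 15 or 30 mg/kg/day. All dosing oral for 3 months. Undecalcified proximal tibia sections analysed by histomorphometry, with comparisons against the sham and ovariectomized groups.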

Rattus norvegicus [3] = assay: Prevention of bone loss in po dosed ovariectomized rat assessed as increase in number, thickness, area and connectivity of trabecula after 3 months by histomorphometry Leica Qwin image analysis; type: functional, organism-based; outline: as §2
Mus musculus [4] = assay: Toxicity in SAMP6 mouse assessed as pathological changes in lung at 30 mg/kg/day, po after 3 months by histomorphology; type: organism-based; parameters: route oral; conditions: in vivo; outline: as §1
Mus musculus [5] = assay: Induction of BMP2 expression in SAMP6 mouse osteoblast at 10 mg/kg/day, po after 3 months by immunohistochemical analysis; type: functional, organism-based
Outline: (§3)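 SAMP6 mice, 5 months old, male and female, n = 5 per group (3 male, 2 female). Dosed by gavage with compound suspended in 0.5% methylcellulose daily for 3 months; the vehicle group received methylcellulose only. Proximal third of the left femur fixed in 4% neutral paraformaldehyde for 24 h, decalcified in 10% EDTA at 4 °C for 4 weeks, then frozen-sectioned at 5 μm. Stained with rabbit polyclonal anti-BMP-2 and an alkaline phosphatase secondary. BMP-2-positive area was taken as a percentage of bone tissue area, averaged over five fields below the epiphyseal plate.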

Rattus norvegicus [6] = assay: Induction of bone formation in ovariectomized rat assessed as decrease in trabecular resorption surface percentage at 7.5 mg/kg/day, po after 3 months; type: functional, organism-based; conditions: Trabecula; outline: as §2
[7] = Toxicity in ip dosed Kunming mouse assessed as mortality treated for 3 days measured after 17 days; type: organism-based; conditions: in vivo
Rattus norvegicus [8] = assay: Toxicity in rat assessed as pathological changes in lung at 150 mg/kg/day, po after 3 months by histomorphology; type: organism-based; parameters: route oral; conditions: in vivo
Outline: (§4)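 Rats, n = 7, given oral doses of 150 mg/kg/day for 3 months. Heart, liver, spleen, lung and kidney examined histologically for pathological change.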

Rattus norvegicus [9] = assay: Induction of bone formation in ovariectomized rat assessed as decrease in trabecular resorption surface percentage at 30 mg/kg/day, po after 3 months; type: functional, organism-based; conditions: Trabecula; outline: as §2
Mus musculus [10] = assay: Toxicity in SAMP6 mouse assessed as increase in body weight at 30 mg/kg/day, po after 3 months; type: organism-based; parameters: route oral; conditions: in vivo; outline: as §1
Mus musculus [11] = assay: Toxicity in SAMP6 mouse assessed as change in 24 hrs water consumption at 30 mg/kg/day, po after 3 months; type: organism-based; parameters: route oral; conditions: in vivo; outline: as §1
Mus musculus [12] = assay: Toxicity in SAMP6 mouse assessed as pathological changes in kidney at 30 mg/kg/day, po after 3 months by histomorphology; type: organism-based; parameters: route oral; conditions: in vivo; outline: as §1
Mus musculus [13] = assay: Induction of bone mineral density in SAMP6 mouse assessed as whole body BMD at 30 mg/kg/day, po measured after 2 months
Mus musculus [14] = assay: Induction of bone formation in SAMP6 mouse right femora assessed as trabecular bone volume percentage at 30 mg/kg/day, po measured after 3 months by bone histomorphometry; type: functional, Trabecula
Outline: (§5)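 SAMP6 mice, 5 months old, n = 5 per group (3 male, 2 female), randomized by initial BMD. Given compound in 0.5% methylcellulose by gavage daily for 3 months. Proximal third of the right femur fixed in 4% paraformaldehyde, cut as undecalcified sections, and scored by image analysis for histomorphometry.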

Rattus norvegicus [15] = assay: Prevention of bone loss in ovariectomized rat assessed as increase in number, thickness, area and connectivity of trabecula at 15 mg/kg/day, po after 3 months by histomorphometry Leica Qwin image analysis; type: functional, organism-based; outline: as §2
Mus musculus [16] = assay: Induction of bone formation in SAMP6 mouse right femora assessed as trabecular resorption surface percentage at 30 mg/kg/day, po measured after 3 months by bone histomorphometry; type: functional, Trabecula; outline: as §5
[17] = Toxicity in po dosed Kunming mouse assessed as mortality treated for 3 days measured after 17 days; type: organism-based; conditions: in vivo
Outline: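 Male and female Kunming mice (18-21 g), six per group (three males, three females), were dosed orally at 500 or 700 (mg/kg)/day for 3 days. They were closely watched for deaths over the 3 dosing days and the following 14 days (17 days in total).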

Rattus norvegicus [18] = assay: Toxicity in rat assessed as pathological changes in liver at 150 mg/kg/day, po after 3 months by histomorphology; type: organism-based; parameters: route oral; conditions: in vivo; outline: as §4
Mus musculus [19] = assay: Induction of bone formation in SAMP6 mouse right femora assessed as trabecular formation surface percentage at 30 mg/kg/day, po measured after 3 months by bone histomorphometry; type: functional, Trabecula; outline: as §5
Mus musculus [20] = assay: Induction of bone mineral density in SAMP6 mouse assessed as whole body BMD at 30 mg/kg/day, po measured after 3 months; type: functional
Outline: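 SAMP6 mice, 5 months old, n = 5 per group, given compound in 0.5% methylcellulose by gavage daily. Dual-energy X-ray absorptiometry under pentobarbital anaesthesia (50 mg/kg ip), animals prone, at 0, 4, 8 and 12 weeks of treatment. Regions of interest were whole body, spine and left hind leg.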

Mus musculus [21] = assay: Induction of BMP2 expression in SAMP6 mouse osteoblast at 30 mg/kg/day, po after 3 months by immunohistochemical analysis; type: functional, organism-based; outline: as §3
Mus musculus [22] = assay: Induction of BMP2 expression in SAMP6 mouse bone marrow stroma at 30 mg/kg/day, po after 3 months by immunohistochemical analysis; type: functional, organism-based; outline: as §3
Rattus norvegicus [23] = assay: Toxicity in rat assessed as pathological changes in spleen at 150 mg/kg/day, po after 3 months by histomorphology; type: organism-based; parameters: route oral; conditions: in vivo; outline: as §4
Rattus norvegicus [24] = assay: Toxicity in rat assessed as pathological increase in body weight at 150 mg/kg/day, po after 3 months; type: organism-based; parameters: route oral; conditions: in vivo
Outline: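 Female rats (n = 7) were dosed orally once daily at 150 (mg/kg)/day for 3 months. Body weight, behaviour and fur were observed throughout. At the end, hearts, livers, spleens, lungs and kidneys were sectioned for histological examination of pathological changes.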

Rattus norvegicus [25] = assay: Toxicity in rat assessed as pathological changes in kidney at 150 mg/kg/day, po after 3 months by histomorphology; type: organism-based; parameters: route oral; conditions: in vivo; outline: as §4
[26] = Induction of BMP2 expression in mouse calcarial MC3T3-E1 cells stably transfected with mouse BMP2 promotor-luciferase assessed as upregulation rate at 4 uM; type: functional, cell-based
Outline: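 Reporter assay in murine calvarial MC3T3-E1 cells stably carrying the mouse BMP-2 promoter fused to firefly luciferase (pGL4BMP-2). Cells grown in DMEM with 10% heat-inactivated FBS at 37 °C and 5% CO2. Test compounds at 4.0 μM; lovastatin at 0.4 μM as positive control; 0.1% DMSO as negative control. Up-regulation rate = (RLU of test − RLU of negative control)/RLU of negative control × 100.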

Rattus norvegicus [27] = assay: Induction of bone formation in ovariectomized rat assessed as increase in trabecular bone volume percentage at 15 mg/kg/day, po after 3 months; type: functional, organism-based; conditions: Trabecula; outline: as §2

## CC(=O)c1cc2ccccc2s1
Mus musculus [1]
  Activity: Non-toxic
Rattus norvegicus [2]
  Activity: Active
Rattus norvegicus [3]
  Activity: Dose-dependent effect
Mus musculus [4]
  Activity: Non-toxic
Mus musculus [5]
  Activity: Active
Rattus norvegicus [6]
  Activity: Active
[7]
  LD50 at 408 h: > 1580 mg/kg
Rattus norvegicus [8]
  Activity: Non-toxic
Rattus norvegicus [9]
  Activity: Active
Mus musculus [10]
  Activity: Non-toxic
Mus musculus [11]
  Activity: Non-toxic
Mus musculus [12]
  Activity: Non-toxic
Mus musculus [13]
  Activity: Active
Mus musculus [14]
  Activity: 4.95%
Rattus norvegicus [15]
  Activity: Active
Mus musculus [16]
  Activity: 7.09%
[17]
  LD50 at 408 h: > 5000 mg/kg
Rattus norvegicus [18]
  Activity: Non-toxic
Mus musculus [19]
  Activity: 5.89%
Mus musculus [20]
  Activity: 0.068 g/cm2
Mus musculus [21]
  Activity: Active
Mus musculus [22]
  Activity: Active
Rattus norvegicus [23]
  Activity: Non-toxic
Rattus norvegicus [24]
  Activity: Non-toxic
Rattus norvegicus [25]
  Activity: Non-toxic
[26]
  Activity: 35.6%
Rattus norvegicus [27]
  Activity: Active

From ChEMBL document CHEMBL1156262, “Substituted benzothiophene or benzofuran derivatives as a novel class of bone morphogenetic protein-2 up-regulators: synthesis, structure-activity relationships, and preventive bone loss efficacies in senescence accelerated mice (SAMP6) and ovariectomized rats” (J Med Chem, 2010)
